The text below walks through data of ChEMBL document CHEMBL4392827, “Tryptamine derivatives disarm colistin resistance in polymyxin-resistant gram-negative bacteria” (Bioorg Med Chem, 2019).

Data set [1] has as its system Acinetobacter baumannii. The data set can be described thus: Potentiation of colistin-induced antimicrobial activity against colistin-resistant Acinetobacter baumannii 4106 assessed as fold reduction in colistin MIC at 60 uM after 18 hrs by broth microdilution assay. Type of data set: functional. The method in brief:
(§1)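 Checkerboard-style resensitization following adapted CLSI broth microdilution. Bacteria were grown 4–6 h in CAMHB and subcultured to 5×10^5 CFU/mL. Adjuvant was added from DMSO stock and held constant while colistin was serially diluted in the dosed subculture. Plates were incubated stationary at 37°C for 18 h, then MICs were read. Fold reduction was taken relative to the colistin MIC without adjuvant.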
In general terms: Broth dilution looks for growth in wells or tubes with falling amounts of substance.

The test system of data set [2] is Klebsiella pneumoniae. The data set can be described thus: Potentiation of colistin-induced antimicrobial activity against colistin-resistant Klebsiella pneumoniae B9 assessed as fold reduction in colistin MIC at 60 uM after 18 hrs by broth microdilution assay. The format is functional. The procedure, abridged:
as §1

In data set [3] the test system is Acinetobacter baumannii. The data set can be described thus: Potentiation of colistin-induced antimicrobial activity against colistin-resistant Acinetobacter baumannii ATCC 17978 expressing mcr1 gene assessed as fold reduction in colistin MIC at 60 uM after 18 hrs by broth microdilution assay. The format is functional. The method in brief: as §1
Data set [4] deals with Escherichia coli. The data set can be described thus: Potentiation of colistin-induced antimicrobial activity against colistin-resistant Escherichia coli ATCC 25922 expressing mcr1 gene assessed as fold reduction in colistin MIC at 60 uM after 18 hrs by broth microdilution assay. Type of data set: functional. The method in brief:
as §1

For data set [5], the system named is Acinetobacter baumannii. The data set can be described thus: Toxicity in Acinetobacter baumannii 4106 after 18 hrs by broth microdilution assay. The format is organism-based. Particulars: in vitro. The method in brief:
(§2)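 Single-agent MIC per CLSI broth microdilution. Cells from a 4–6 h culture in cation-adjusted Mueller-Hinton broth adjusted to 5 ×10^5 CFU/mL. Compound (DMSO stock) added to 200 μM top concentration and twofold serially diluted six times, with an untreated control row. Plates sealed and incubated stationary at 37°C for 18 h before MIC read.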

Data set [6] concerns Klebsiella pneumoniae. The data set can be described thus: Toxicity in Klebsiella pneumoniae B9 after 18 hrs by broth microdilution assay. Type of data set: organism-based. The method in brief:
as §2

In data set [7] the test system is Acinetobacter baumannii. The data set can be described thus: Toxicity in Acinetobacter baumannii ATCC 17978 expressing mcr1 gene after 18 hrs by broth microdilution assay. The format is organism-based. The method in brief:
as §2

Data set [8] relates to Escherichia coli. Put plainly: Toxicity in Escherichia coli ATCC 25922 after 18 hrs by broth microdilution assay. Type of data set: organism-based. The following applies: in vitro. The procedure, abridged:
as §2

For data set [9], the system named is Acinetobacter baumannii. Put plainly: Induction of membrane permeabilization in colistin-resistant Acinetobacter baumannii isolate 3942 at 60 uM measured after 1 hr by SYTO-9/propidium iodide staining based fluorescence assay relative to control. The format is functional. The method in brief: (§3)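 Cells were grown overnight in CAMHB at 37°C, diluted 1:10 and grown 4 h more to an OD600 of ~0.3. They were pelleted, washed with sterile water and resuspended at 1/10 volume in water containing compound. After 1 h at 37°C with shaking, cells were washed and stained with SYTO-9/propidium iodide (1:1, 3 μL/mL) for 15 min at RT. Emission was read at 530 and 645 nm (excitation 485 nm), and the green/red ratio was expressed as % of the untreated control.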

Data set [10] relates to Klebsiella pneumoniae. The data set can be described thus: Induction of membrane permeabilization in colistin-resistant Klebsiella pneumoniae isolate C3 at 60 uM measured after 1 hr by SYTO-9/propidium iodide staining based fluorescence assay relative to control. Type of data set: functional. The method in brief:
as §3

The nature of data set [11]: Hemolytic activity in sheep erythrocytes assessed as hemolysis at 100 uM incubated for 1 hr under shaking condition by UV-spectrophotometry. The format is ADME, cell-based, Ovis aries, Erythrocyte. The following applies: read-out: Activity. The method in brief:
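Washed sheep erythrocytes (defibrinated blood spun, resuspended in PBS three times) diluted 10-fold in PBS containing compound from DMSO stock. DMSO negative control (0% lysis), 1% Triton X100 positive control (100% lysis). 1 h at 37°C with shaking, then spun 10 min at 10,000 rpm and supernatant diluted 1:40 in distilled water.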

Calls of active or inactive are those of the source. The rule behind the calls is not given here. Where only a bound is given, the exact number is not on record here.

In the case of `CCCCn1cc(CCNC(=O)c2cc(Br)c(Br)[nH]2)c2ccccc21`, the “fold change (FC)” value in data set [1], in [2], in data set [3] and in data set [4] was 0 each time. Also, the MIC in data set [5], in [6], in [7] and in [8] was > 200 µM throughout. The result in data set [9] and in data set [10] was inactive. Moreover, in [11], the hemolysis at 1 h, 100 µM is < 1%.
